pIC50: −log10 of the molar value. ≈ marks a conversion by molar mass, not a printed value. Values belong to the molecule of their own block, whether it stands above or below them.
What was measured:
[1] = target: CDK2/Cyclin A2 (Homo sapiens) (UniProt P24941+P20248); details: at 500 nM
[2] = target: CDK9/cyclin T1 (Homo sapiens) (UniProt O60563+P50750); details: at 500 nM
[3] = target: CDK2/Cyclin A2 (Homo sapiens, UniProt P24941); experiment: Inhibition of CDK2/cyclin A (unknown origin) using histone H1 as substrate after 30 mins in presence of [33P]-gamma-ATP; assay type: protein-complex assay
[4] = target: CDK9/cyclin T1 (Homo sapiens, UniProt P50750); assay type: protein-complex assay
[5] = Plasma concentration in BALB/c mouse at 2.5 mg/kg, iv at […] by LC/MS-MS analysis; assay type: ADME, organism-based
[6] = Plasma concentration in BALB/c mouse at 2.5 mg/kg, iv at 0.25 hrs by LC/MS-MS analysis; assay type: ADME, organism-based
[7] = Plasma concentration in BALB/c mouse at 5 mg/kg, ip at 0.25 hrs by LC/MS-MS analysis; assay type: ADME, organism-based
[8] = Plasma concentration in BALB/c mouse at 2.5 mg/kg, iv at 0.5 hrs by LC/MS-MS analysis; assay type: ADME, organism-based
[9] = Plasma concentration in BALB/c mouse at 5 mg/kg, ip at 0.5 hrs by LC/MS-MS analysis; assay type: ADME, organism-based
[10] = Plasma concentration in BALB/c mouse at 2.5 mg/kg, iv at 1 hr by LC/MS-MS analysis; assay type: ADME, organism-based
[11] = Plasma concentration in BALB/c mouse at 5 mg/kg, ip at 1 hr by LC/MS-MS analysis; assay type: ADME, organism-based
[12] = Plasma concentration in BALB/c mouse at 2.5 mg/kg, iv at 2 hrs by LC/MS-MS analysis; assay type: ADME, organism-based
[13] = Plasma concentration in BALB/c mouse at 5 mg/kg, ip at 2 hrs by LC/MS-MS analysis; assay type: ADME, organism-based
[14] = Plasma concentration in BALB/c mouse at 5 mg/kg, ip at 4 hrs by LC/MS-MS analysis; assay type: ADME, organism-based
[15] = Initial concentration in BALB/c mouse at 2.5 mg/kg, iv by LC/MS-MS analysis; assay type: ADME, organism-based; details: in vivo
[16] = AUC (0 to t) in BALB/c mouse at 2.5 mg/kg, iv by LC/MS-MS analysis; assay type: ADME, organism-based; details: in vivo
[17] = AUC (0 to t) in BALB/c mouse at 5 mg/kg, ip by LC/MS-MS analysis; assay type: ADME, organism-based; details: in vivo
[18] = Half life in BALB/c mouse at 2.5 mg/kg, iv by LC/MS-MS analysis; assay type: ADME, organism-based; details: in vivo
[19] = system: Mus musculus; experiment: Half life in BALB/c mouse at 5 mg/kg, ip by LC/MS-MS analysis; assay type: ADME, organism-based; details: in vivo
[20] = Volume of distribution in BALB/c mouse at 2.5 mg/kg, iv by LC/MS-MS analysis; assay type: ADME, organism-based; details: in vivo
[21] = system: Mus musculus; experiment: Volume of distribution in BALB/c mouse at 5 mg/kg, ip by LC/MS-MS analysis; assay type: ADME, organism-based; details: in vivo
[22] = Clearance in BALB/c mouse at 2.5 mg/kg, iv by LC/MS-MS analysis; assay type: ADME, organism-based; details: in vivo
[23] = system: Mus musculus; experiment: Clearance in BALB/c mouse at 5 mg/kg, ip by LC/MS-MS analysis; assay type: ADME, organism-based; details: in vivo
[24] = AUC (0 to infinity) in BALB/c mouse at 2.5 mg/kg, iv by LC/MS-MS analysis; assay type: ADME, organism-based; set-up: dose 2.5 mg/kg, time infinity, route intravenous; details: in vivo
[25] = system: Mus musculus; experiment: AUC (0 to infinity) in BALB/c mouse at 5 mg/kg, ip by LC/MS-MS analysis; assay type: ADME, organism-based; set-up: dose 5 mg/kg, route intraperitoneal, time infinity; details: in vivo
[26] = system: 4T1; experiment: Antitumor activity against mouse 4T1 cells allografted in iv dosed Balb/C mouse assessed as tumor growth inhibition administered every 3 days for 21 days measured 2 times for every week during dosing; assay type: functional, organism-based
Method in brief: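 4T1 cells were grown in RPMI-1640 with 10% FBS, pyruvate and NEAA at 37 °C and 5% CO2. Female Balb/C mice received 1×10^6 cells into the second mammary fat pad. At about 100 mm3, mice were grouped five per group and dosed by tail vein in 200 µL (PBS diluent) every three days for 21 days. Tumor volume (L×B²/2, caliper) and body weight were taken twice weekly. The experiment was repeated twice.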

[27] = system: HCT-116; experiment: Antiproliferative activity against human HCT116 cells after 72 hrs by SRB assay; details: HCT-116, 72 h
[28] = system: SH-SY5Y; experiment: Antiproliferative activity against human SH-SY5Y cells after 24 hrs by MTT assay; assay type: functional, cell-based
[29] = Thermodynamic equilibrium solubility of the compound in water
[30] = Thermodynamic equilibrium solubility of the compound in PBS
[31] = Thermodynamic equilibrium solubility of the compound in SGF
[32] = Thermodynamic equilibrium solubility of the compound in SIF

CDK9/cyclin T1, sequence (O60563 whole entry): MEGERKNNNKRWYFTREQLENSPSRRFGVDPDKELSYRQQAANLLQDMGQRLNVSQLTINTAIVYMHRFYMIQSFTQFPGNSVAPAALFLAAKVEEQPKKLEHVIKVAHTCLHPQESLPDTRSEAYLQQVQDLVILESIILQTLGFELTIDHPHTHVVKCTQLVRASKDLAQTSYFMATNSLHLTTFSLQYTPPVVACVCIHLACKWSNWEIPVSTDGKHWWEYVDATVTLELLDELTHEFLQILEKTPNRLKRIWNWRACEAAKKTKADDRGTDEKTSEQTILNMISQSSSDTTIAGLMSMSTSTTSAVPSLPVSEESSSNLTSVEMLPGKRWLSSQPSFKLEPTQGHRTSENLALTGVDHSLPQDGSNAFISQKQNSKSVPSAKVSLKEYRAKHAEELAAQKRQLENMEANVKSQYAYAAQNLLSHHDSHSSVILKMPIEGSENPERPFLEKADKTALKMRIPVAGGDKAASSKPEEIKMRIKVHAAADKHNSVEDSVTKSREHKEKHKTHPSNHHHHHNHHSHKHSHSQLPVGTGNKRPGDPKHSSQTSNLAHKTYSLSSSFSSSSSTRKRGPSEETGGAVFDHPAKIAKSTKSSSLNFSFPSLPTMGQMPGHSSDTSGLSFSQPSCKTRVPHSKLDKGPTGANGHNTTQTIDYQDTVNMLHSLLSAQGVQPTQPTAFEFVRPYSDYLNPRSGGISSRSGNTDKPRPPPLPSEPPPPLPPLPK
CDK9/cyclin T1, sequence (P50750 whole entry): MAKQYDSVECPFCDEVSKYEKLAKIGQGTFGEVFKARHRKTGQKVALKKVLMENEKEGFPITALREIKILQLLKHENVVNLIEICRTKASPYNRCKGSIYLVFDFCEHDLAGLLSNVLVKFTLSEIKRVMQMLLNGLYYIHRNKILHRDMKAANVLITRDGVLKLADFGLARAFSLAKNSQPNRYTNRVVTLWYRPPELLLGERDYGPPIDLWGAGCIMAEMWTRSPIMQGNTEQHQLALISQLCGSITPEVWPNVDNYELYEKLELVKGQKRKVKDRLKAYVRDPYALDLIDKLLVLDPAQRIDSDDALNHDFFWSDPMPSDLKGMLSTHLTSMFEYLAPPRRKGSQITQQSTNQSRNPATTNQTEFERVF

inhibition [1]: 22.6%
inhibition [2]: 40%
SMILES: Nc1nccc(-c2cn(S(=O)(=O)c3ccc(F)cc3)c3ncccc23)n1

pIC50 [3]: 8.00
pIC50 [4]: 7.33
inhibition [1]: 93.4%
inhibition [2]: 86.5%
SMILES: Nc1nccc(-c2c[nH]c3ncc(-c4cccc(C(F)(F)F)c4)cc23)n1

inhibition [1]: 28.4%
inhibition [2]: 50.9%
SMILES: Nc1nccc(-c2cn(S(=O)(=O)c3ccc(C(F)(F)F)cc3)c3ncccc23)n1

concentration at […] [5]: 797 ng/mL
concentration at 0.25 h [6]: 311 ng/mL
concentration at 0.25 h [7]: 162 ng/mL
concentration at 0.5 h [8]: 168 ng/mL
concentration at 0.5 h [9]: 73 ng/mL
concentration at 1 h [10]: 132 ng/mL
concentration at 1 h [11]: 61.6 ng/mL
concentration at 2 h [12]: 99.6 ng/mL
concentration at 2 h [13]: 59.1 ng/mL
concentration at 4 h [14]: 40.7 ng/mL
C0 [15]: 1470 ng/mL
AUC(0-t) [16]: 437 ng·h/mL
AUC(0-t) [17]: 244 ng·h/mL
half-life [18]: 2.5 h
t1/2 [19]: 4.4 h
Vd [20]: 11.3 L/kg
Vd [21]: 63.6 L/kg
clearance [22]: 51.7 mL/min/kg
CL [23]: 15 mL/min/kg
AUC(0-inf) [24]: 795 ng·h/mL
AUC [25]: 504.3 ng·h/mL
SMILES: Nc1nccc(-c2c[nH]c3ncc(-c4ccc(F)cc4)cc23)n1
TGI [26]: Dose-dependent effect

pIC50 [3]: 7.64
pIC50 [4]: 7.03
inhibition [1]: 87.9%
inhibition [2]: 85%
SMILES: Nc1nccc(-c2c[nH]c3ncc(-c4cc5ccccc5o4)cc23)n1

pIC50 [3]: 6.74
pIC50 [4]: 6.80
inhibition [1]: 79.2%
inhibition [2]: 84%
SMILES: Nc1nccc(-c2c[nH]c3ncc(-c4cccc5ccccc45)cc23)n1

pIC50 [27]: 5.02
pIC50 [3]: 8.40
pIC50 [4]: 7.42
inhibition [1]: 97.7%
inhibition [2]: 91%
SMILES: COc1ccc(CCNc2nccc(-c3c[nH]c4ncccc34)n2)cc1

pIC50 [3]: 5.96
pIC50 [4]: 6.20
inhibition [1]: 24.2%
inhibition [2]: 47.4%
SMILES: COc1ccc2ccccc2c1-c1cnc2[nH]cc(-c3ccnc(N)n3)c2c1

pIC50 [27]: 5.82
pIC50 [28]: 6.40
SMILES: Nc1nccc(-c2c[nH]c3ncc(-c4ccc(OC(F)(F)F)cc4)cc23)n1

pIC50 [27]: 6.25
pIC50 [3]: 8.00
pIC50 [4]: 7.70
solubility thermodynamic [29]: < 5 µg/mL
solubility thermodynamic [30]: < 5 µg/mL
solubility thermodynamic [31]: 1500 µg/mL (≈ 4760 µM)
solubility thermodynamic [32]: > 5 µg/mL
inhibition [1]: 92.5%
inhibition [2]: 92.4%
SMILES: c1ccc(CCNc2nccc(-c3c[nH]c4ncccc34)n2)cc1

pIC50 [3]: 6.52
pIC50 [4]: 6.10
inhibition [1]: 74%
inhibition [2]: 71.9%
SMILES: c1cnc2[nH]cc(-c3ccnc(N4CCCCC4)n3)c2c1

pIC50 [27]: 6.15
pIC50 [28]: 6.00
solubility thermodynamic [29]: 80 µg/mL (≈ 277 µM)
solubility thermodynamic [30]: 200 µg/mL (≈ 694 µM)
solubility thermodynamic [31]: 800 µg/mL (≈ 2770 µM)
solubility thermodynamic [32]: 1 µg/mL (≈ 3.47 µM)
SMILES: Nc1nccc(-c2c[nH]c3ncc(-c4cccnc4)cc23)n1

pIC50 [3]: 7.92
pIC50 [4]: 7.09
inhibition [1]: 92%
inhibition [2]: 86.4%
SMILES: Nc1nccc(-c2c[nH]c3ncc(-c4cc5ccccc5s4)cc23)n1

pIC50 [27]: 6.30
pIC50 [28]: 6.05
solubility thermodynamic [29]: 57.4 µg/mL (≈ 178 µM)
solubility thermodynamic [30]: 120 µg/mL (≈ 373 µM)
solubility thermodynamic [31]: 74.4 µg/mL (≈ 231 µM)
solubility thermodynamic [32]: 113 µg/mL (≈ 352 µM)
SMILES: Nc1nccc(-c2c[nH]c3ncc(-c4ccc(Cl)cc4)cc23)n1

inhibition [1]: 28.1%
inhibition [2]: 31.2%
SMILES: Nc1nccc(-c2cn(S(=O)(=O)c3ccc(Br)cc3)c3ncccc23)n1

pIC50 [3]: 7.62
pIC50 [4]: 7.35
inhibition [1]: 78.7%
inhibition [2]: 93.7%
SMILES: CSc1ccccc1-c1cnc2[nH]cc(-c3ccnc(N)n3)c2c1

— ChEMBL document CHEMBL4028900, “Design of Novel 3-Pyrimidinylazaindole CDK2/9 Inhibitors with Potent In Vitro and In Vivo Antitumor Efficacy in a Triple-Negative Breast Cancer Model” (J Med Chem, 2017)
